An excerpt weighted towards active compounds, which were near 1.5% of everything screened.
Jurkat NFkB inh: lowers PMA/ionomycin-induced NF-kB signal in Jurkat cells; PMA/ionomycin-induced NF-kB luciferase reporter, luminescence; inhibition, % at 4 µM; 330,000 tested, 0.53% active; AID 435003; in the data active means inhibition above about 50%
JMJD2C inh: blocks human GASC-1 demethylase activity; Q9H3R0; GST-JMJD2C(1-420) H3K9me3 demethylation, DELFIA europium; inhibition, % at 2.35 µM; 330,000 tested, 0.069% active; AID 2099;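 active means more than half of a compound's replicate wells show inhibition beyond 50%, single wells judged on their own value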;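 further: signal counts dimethyl H3K9 product captured on neutravidin plate; 0% = median of DMSO wells and 100% = 0.3 times that DMSO median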
Target sequence (Q9H3R0 1-420 limits assumed): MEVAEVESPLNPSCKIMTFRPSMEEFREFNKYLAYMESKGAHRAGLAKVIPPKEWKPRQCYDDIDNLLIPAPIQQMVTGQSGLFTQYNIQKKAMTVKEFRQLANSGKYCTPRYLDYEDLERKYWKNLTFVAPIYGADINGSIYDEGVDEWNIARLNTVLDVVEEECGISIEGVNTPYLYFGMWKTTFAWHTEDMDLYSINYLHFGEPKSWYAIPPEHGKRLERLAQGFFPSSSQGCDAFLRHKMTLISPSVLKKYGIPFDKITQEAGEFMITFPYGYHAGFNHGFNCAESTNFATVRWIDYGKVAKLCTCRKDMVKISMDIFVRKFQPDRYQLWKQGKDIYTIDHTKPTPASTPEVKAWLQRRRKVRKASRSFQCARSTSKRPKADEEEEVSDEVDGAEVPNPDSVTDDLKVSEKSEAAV
GalR3 antag: antagonists of human GalR3; O60755; HEK293 GalR3-CNG cAMP membrane potential fluorescence; galR3 body fused to GalR1 C-terminus; inhibition, % at 3 µM; 360,000 tested, 0.44% active;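 active means inhibition above the screen-wide average plus 3 SD, cut at about 13% in these data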;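 further: forskolin and galanin both at EC90 stimulate the cells; cAMP rise reported by CNG channel membrane potential dye signal; 0% = forskolin plus galanin with DMSO and 100% = forskolin alone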
NR2E3 ag-1: human photoreceptor-specific nuclear receptor agonism | Q9Y5X4 | CHO-S Gal4-NCOR/VP16-NR2E3 two-hybrid, luciferase | inhibition of corepressor binding, % at 3.98 µM | 360,000 tested, 0.35% active | AID 602229;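 active means inhibition above the mean of all tested compounds plus 3 SD, cut at about 70% in these data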;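 further: 0% = DMSO with NR2E3 transfected cells and 100% = cells lacking NR2E3 construct; higher means lower luciferase signal from less NR2E3 corepressor binding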
NR2E3 ag-2: activates human photoreceptor nuclear receptor NR2E3; inhibition of corepressor binding, % at 4.78 µM; 320,000 tested, 0.12% active; AID 2300; Q9Y5X4; GST-NR2E3/biotin-RetCOR TR-FRET, 1536-well;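 active means percent inhibition above the cutoff of mean plus 3 SD of all tested compounds, set per screening campaign, cut at about 20% in these data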;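 further: 0% = DMSO wells and 100% = biotin wells as full block of FRET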
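Test system – NR2E3–RetCOR corepressor complex · Quantity – NR2E3 fusion 1.35 nM · Buffer or medium – Tris pH 7.5 · Incubation – Compound–protein incubation for 5 h at 4 °C · Technique – TR-FRET, Eu(K)-anti-GST donor, streptavidin-D2 acceptor, ex 340, em 617/671 nm · Evaluation – percent inhibition of 671/617 nm emission ratio versus biotin and DMSO controls · Plate – 1536-well format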
697 NFkB inh: lowers PMA/ionomycin-induced NF-kB signal in 697 B cells; 330,000 tested, 0.33% active; inhibition, % at 4 µM; 697 B-cell NF-kB luciferase reporter, 16 h; AID 435022; in the data active means inhibition above about 35%
NR2E3 ag conf: confirmation of human NR2E3 agonists; shares compounds with NR2E3 ag-1; CHO-S mammalian two-hybrid NR2E3-NCOR, luciferase luminescence; inhibition, % at 3.98 µM; 2,300 tested, 51% active; AID 624378;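 active means average inhibition above a cutoff equal to the mean inhibition of all tested compounds plus one SD, cut at about 70% in these data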;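 further: 0% = DMSO in NR2E3 cells and 100% = DMSO in cells lacking NR2E3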
VP16 counter: counter-screen for NR2E3 agonists: GAL4-VP16 reporter inhibitors | shares compounds with NR2E3 ag-1 | CHO-S GAL4-VP16 luciferase reporter, luminescence | inhibition, % at 3.98 µM | 2,300 tested, 29% active | AID 624379;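 active means mean inhibition above a cutoff equal to the average over all tested compounds plus one standard deviation, cut at about 70% in these data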;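 further: luciferase from a UAS reporter driven by GAL4-VP16 transactivation; 0% = DMSO with VP16-transfected cells and 100% = DMSO with cells lacking VP16; higher means less reporter light so more repression of VP16 activity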
* marks the source's active call; other numbers are inactive results; · = not tested or not shown.

SMILES	Jurkat NFkB inh	JMJD2C inh	GalR3 antag	NR2E3 ag-1	NR2E3 ag-2	697 NFkB inh	NR2E3 ag conf	VP16 counter
Nc1ccn(Cc2ccccc2)n1	-2	9	-1	21	5	-14	·	·
Cc1ccc(S(=O)(=O)NC2CCCC2)cc1C	-11	·	-1	-24	3	-16	·	·
COc1ccc(-c2noc(CCC(=O)NCCCN3CCN(c4ccc(F)cc4)CC3)n2)cc1	14	11	-7	-5	1	7	·	·
Cc1ccc(NC(=O)NC2CC(=O)N(c3ccc4c(c3)OCCO4)C2)cc1C (configuration not stated)	8	-10	-1	54	-3	5	32	6
CC1CCCC(C)N1C(=O)COC(=O)c1cccnc1Cl (configuration not stated)	5	10	-3	6	·	-2	·	·
Cc1cnc(C(=O)Nc2cccc3cccnc23)cn1	·	0	-5	77*	·	·	-6	-10
CCOC(=O)N1CCN(c2ncnc3c2[nH]c2ccc(F)cc23)CC1	26	64	1	80*	1	19	95*	73*
FC(F)(F)c1cnc(N2CCN(C(=S)NCc3ccccc3)CC2)c(Cl)c1	2	0	-3	2	-3	11	·	·
NC(=O)CCCn1c(C(=O)c2ccc(Cl)cc2)c2ccc([N+](=O)[O-])cc2[n+]1[O-]	7	2	-2	-2	0	-158	·	·
COc1ccc(NC(=O)C2Cc3c(-c4ccccc4)ccnc3O2)cc1OC (configuration not stated)	·	·	·	78*	·	·	80*	71*
NC1=NC2(CCCCC2)N=C(Nc2ccc(F)cc2F)N1	4	0	-2	-21	-2	3	·	·
COc1ccc(C2N(Cc3ccccc3)CCN2Cc2ccccc2)cc1[N+](=O)[O-]	-11	-7	6	-17	1	18	·	·
COc1cc(CC2COC(=O)C2Cc2ccc(O)c(OC)c2)ccc1O (configuration not stated)	·	·	-4	·	·	·	·	·
O=S(=O)(c1cccs1)N1CCN(CC(O)COc2cc(Cl)ccc2Cl)CC1 (configuration not stated)	19	19	68*	89*	-2	-9	96*	78*
CC1(C(=O)NS(=O)(=O)c2ccc3ccccc3c2)CCN1C(=O)Cc1ccc(-c2ccccc2)cc1 (configuration not stated)	·	·	-6	48	·	·	11	6
COCC[N+]1(C)CCCCC1	-10	3	-5	-9	0	13	·	·
CCC(C)NC(=O)CSc1nc2n[nH]c(C)c2c(=N)n1-c1ccc(OC)cc1 (configuration not stated)	7	-4	0	24	0	12	·	·
COc1ccc(Cn2c(=O)[nH]c3cc(C(=O)N4CCN(c5ccccc5OC)CC4)ccc3c2=O)cc1	11	14	·	-1	-2	-47	·	·
Clc1cccc(Cl)c1CON/C=N/c1ncnc2sccc12	-1	9	-3	60	-4	-30	48	55
CC(=NNC(=S)Nc1cccc(Cl)c1)c1ccccn1	·	·	-3	95*	·	·	-65	-15
CNC(=S)N1CCN(c2ccc(Cl)c(Cl)c2)CC1	-8	-9	2	12	2	10	·	·
Cc1onc(-c2ccccc2)c1CNC(=O)Nc1ccccc1	-13	-6	-1	-4	-1	-6	·	·
O=c1[nH]cnc2c1nnn2C1OC(CO)C(O)C1O (configuration not stated)	·	·	-6	49	·	·	-40	26
CCCCS(=O)(=O)N1CCCc2nc(-c3ccc(OC)cc3)ccc21	·	·	-8	·	·	·	·	·
O=C(c1cccc(Br)c1)N1CCCc2ccccc21	8	8	-8	-20	-4	-6	·	·

Assay outcomes as filed in PubChem.
